In ChEMBL document CHEMBL1128396, “Synthesis and biological evaluation of a series of new parenteral optically active 3-[[(N-alkylpyridinium-4'-yl)thio]methyl]-2-oxaisocephems” (1995):
In brackets after ≈: the same amount, converted by molar mass.

Columns and labels:
Assay type in all cases: functional
[1] = tested on: Staphylococcus aureus; test: Antibacterial activity was determined against Methicillin-resistant Staphylococcus aureus (MRSA) 5038 (Gram-positive)
[2] = tested on: Mus musculus; test: Antibacterial activity was determined against Staphylococcus aureus Smith at a challenge dose of 1.32*10e7 (cells/mouse) administered subcutaneously (value in parentheses indicates 95% CL); conditions: sc
How it was run: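 Cultures were grown overnight at 37 °C in tryptic soy broth (S. aureus, MRSA, E. faecalis) or Müller-Hinton broth (E. coli, S. pneumoniae). Graded doses were given subcutaneously 1 h post-infection.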

[3] = tested on: Streptococcus pneumoniae; test: In vitro antibacterial activity against clinical isolates Ampicillin-insensitive Streptococcus pneumoniae was determined
How it was run: (§1)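 2-fold agar dilution on Müller-Hinton agar. Overnight broth cultures were diluted to about 10^6 CFU/mL, and 10^4 CFU/spot was applied to plates with graded drug concentrations. Plates were incubated 18 h at 37 °C.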

[4] = tested on: Staphylococcus epidermidis; test: Antibacterial activity was determined against Staphylococcus epidermidis ATCC 12228 (Gram-positive); how it was run: as §1
[5] = tested on: Enterococcus faecalis; test: In vitro antibacterial activity against clinical isolates Enterococcus faecalis was determined; how it was run: as §1
[6] = tested on: Mus musculus; test: Antibacterial activity was determined against Enterococcus faecalis C 0063 at a challenge dose of 7.00*10e7 (cells/mouse) administered subcutaneously; conditions: sc
How it was run: (§2)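 Cultures were grown overnight at 37 °C in tryptic soy broth (S. aureus, MRSA, E. faecalis) or Müller-Hinton broth (E. coli, S. pneumoniae). Graded doses were given subcutaneously 1 h post-infection. ED50 was calculated by probit from day-7 survival, with 95% confidence limits.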

[7] = tested on: Staphylococcus aureus; test: In vitro antibacterial activity against clinical isolates methicillin-resistant Staphylococcus aureus was determined
How it was run: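 2-fold agar dilution on Müller-Hinton agar. Overnight broth cultures were diluted to about 10^6 CFU/mL, and 10^4 CFU/spot was applied to plates with graded drug concentrations.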

[8] = tested on: Serratia marcescens; test: Antibacterial activity was determined against Serratia marcescens ATCC 12648 (Gram-negative); how it was run: as §1
[9] = tested on: Enterococcus faecalis; test: Antibacterial activity was determined against Enterococcus faecalis ATCC 21212 (Gram-positive); how it was run: as §1
[10] = tested on: Escherichia coli; test: Antibacterial activity was determined against Escherichia coli NIHJ JC-2 (Gram-negative); how it was run: as §1
[11] = tested on: Klebsiella pneumoniae; test: Antibacterial activity was determined against Klebsiella pneumoniae NCTC 9632 (Gram-negative); how it was run: as §1
[12] = tested on: Mus musculus; test: Antibacterial activity was determined against MRSA 5120 at a challenge dose of 7.6*10e7 (cells/mouse) administered subcutaneously; conditions: sc; how it was run: as §2
[13] = tested on: Staphylococcus aureus; test: Antibacterial activity was determined against Staphylococcus aureus FDA 209P (Gram-positive); how it was run: as §1
[14] = tested on: Pseudomonas aeruginosa; test: Antibacterial activity was determined against Pseudomonas aeruginosa ATCC 10145 (Gram-negative); how it was run: as §1
[15] = tested on: Mus musculus; test: Antibacterial activity was determined against Escherichia coli 29 at a challenge dose of 1.35*10e6 (cells/mouse) administered subcutaneously; conditions: sc; how it was run: as §2
[16] = tested on: Staphylococcus aureus; test: […] was determined against MRSA 5120

**Q.** Which results are given for `CO/N=C(\C(=O)N[C@@H]1C(=O)N2C(C(=O)[O-])=C(C[n+]3cccc4c3CCC4)CS[C@H]12)c1csc(N)n1` [CEFPIROME]?
**A.** MIC [1]: 100 µg/mL (≈ 194 µM); ED50 [2]: 1.72 mg/kg; MIC50 [3]: 0.39 µg/mL (≈ 0.758 µM); MIC80 [3]: 0.78 µg/mL (≈ 1.52 µM); MIC90 [3]: 0.78 µg/mL (≈ 1.52 µM); MIC [4]: 0.39 µg/mL (≈ 0.758 µM); MIC50 [5]: 50 µg/mL (≈ 97.2 µM); MIC80 [5]: 100 µg/mL (≈ 194 µM); MIC90 [5]: 100 µg/mL (≈ 194 µM); ED50 [6]: > 100 mg/kg; MIC50 [7]: 50 µg/mL (≈ 97.2 µM); MIC80 [7]: 100 µg/mL (≈ 194 µM); MIC90 [7]: 100 µg/mL (≈ 194 µM); MIC [8]: 0.2 µg/mL (≈ 0.389 µM); MIC [9]: 25 µg/mL (≈ 48.6 µM); MIC [10]: 0.05 µg/mL (≈ 0.0972 µM); MIC [11]: 0.05 µg/mL (≈ 0.0972 µM); ED50 [12]: 27.7 mg/kg; MIC [13]: 0.39 µg/mL (≈ 0.758 µM); MIC [14]: 6.25 µg/mL (≈ 12.1 µM); ED50 [15]: 0.64 mg/kg; MIC [16]: 50 µg/mL (≈ 97.2 µM)
